Experimental data: ChEMBL document CHEMBL1142436, “Design and synthesis of 4-substituted indolo[3,2-e][1,2,3]triazolo[1,5-a]pyrimidine derivatives with antitumor activity” (2008)

Legend:
Assay type in all cases: functional
CCRF-CEM = test: Growth inhibition of human CCRF-CEM cells after 48 hrs
Summary of the method: (§1)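 NCI ~60-line screen. Cells were grown in RPMI 1640 with 5% FBS and 2 mM L-glutamine and plated at 5000–40000 cells/well. After a 24 h preincubation, five drug concentrations from DMSO stocks were added for 48 h at 37 °C. Cells were TCA-fixed, stained with SRB and read at 515 nm. GI50 was taken from time-zero and control absorbances and reported as pGI50.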

HL-60 = test: Growth inhibition of human HL60 cells after 48 hrs; conditions: HL-60, 48 h; summary of the method: as §1
K562 = test: Growth inhibition of human K562 cells after 48 hrs; conditions: K562, 48 h; summary of the method: as §1
MOLT-4 = test: Growth inhibition of human MOLT4 cells after 48 hrs; conditions: MOLT-4, 48 h; summary of the method: as §1
[1] = Growth inhibition of human HS578T cells after 48 hrs; conditions: Hs-578T; summary of the method: as §1
MDA-MB-435 = test: Growth inhibition of human MDA-MB435 cells after 48 hrs; conditions: MDA-MB-435, 48 h; summary of the method: as §1
T47D = test: Growth inhibition of human T47D cells after 48 hrs
Summary of the method: (§2)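 NCI 60-line screen: cells in RPMI 1640 with 5% FBS and 2 mM L-glutamine, plated at 5000–40000 cells/well, grown 24 h (37 °C, 5% CO₂), then exposed to five 10-fold or ½-log dilutions (DMSO stock) for 48 h. Fixed with TCA (final 10% for adherent cells, 16% for suspension cells), then SRB stained with absorbance at 515 nm. GI50 from percentage growth relative to time-zero and control wells.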

A549 = test: Growth inhibition of human A549 cells after 48 hrs; conditions: A549, 48 h; summary of the method: as §1
EKVX = test: Growth inhibition of human EKVX cells after 48 hrs; summary of the method: as §1
NCI-H226 = test: Growth inhibition of human NCI-H226 cells after 48 hrs; conditions: NCI-H226, 48 h; summary of the method: as §1
NCI-H23 = test: Growth inhibition of human NCI-H23 cells after 48 hrs; summary of the method: as §1
NCI-H322M = test: Growth inhibition of human NCI-H322M cells after 48 hrs; summary of the method: as §1
NCI-H460 = test: Growth inhibition of human NCI-H460 cells after 48 hrs; conditions: NCI-H460, 48 h; summary of the method: as §1
HCT-116 = test: Growth inhibition of human HCT116 cells after 48 hrs; conditions: HCT-116, 48 h; summary of the method: as §1
KM12 = test: Growth inhibition of human KM12 cells after 48 hrs; conditions: KM12, 48 h; summary of the method: as §1
SF-295 = test: Growth inhibition of human SF295 cells after 48 hrs; conditions: SF-295, 48 h; summary of the method: as §1
SNB-19 = test: Growth inhibition of human SNB19 cells after 48 hrs; conditions: SNB-19, 48 h; summary of the method: as §2
U-251 = test: Growth inhibition of human U251 cells after 48 hrs; conditions: U-251, 48 h; summary of the method: as §2
LOX IMVI = test: Growth inhibition of human LOXIMVI cells after 48 hrs; summary of the method: as §1
M14 = test: Growth inhibition of human M14 cells after 48 hrs; conditions: M14, 48 h; summary of the method: as §1
SK-MEL-28 = test: Growth inhibition of human SK-MEL28 cells after 48 hrs; conditions: SK-MEL-28, 48 h; summary of the method: as §1
UACC-257 = test: Growth inhibition of human UACC257 cells after 48 hrs; conditions: UACC-257, 48 h; summary of the method: as §2
OVCAR-3 = test: Growth inhibition of human OVCAR-3 cells after 48 hrs; conditions: OVCAR-3, 48 h; summary of the method: as §1
OVCAR-4 = test: Growth inhibition of human OVCAR4 cells after 48 hrs; conditions: OVCAR-4, 48 h; summary of the method: as §1
OVCAR-5 = test: Growth inhibition of human OVCAR5 cells after 48 hrs; conditions: OVCAR-5, 48 h; summary of the method: as §1
786-0 = test: Growth inhibition of human 786-0 cells after 48 hrs; conditions: 786-0, 48 h; summary of the method: as §1
A498 = test: Growth inhibition of human A498 cells after 48 hrs; conditions: A498, 48 h; summary of the method: as §1
ACHN = test: Growth inhibition of human ACHN cells after 48 hrs; summary of the method: as §1
CAKI-1 = test: Growth inhibition of human CAKI1 cells after 48 hrs; conditions: CAKI-1, 48 h; summary of the method: as §1
TK-10 = test: Growth inhibition of human TK10 cells after 48 hrs; conditions: TK-10, 48 h; summary of the method: as §2
UO-31 = test: Growth inhibition of human UO31 cells after 48 hrs; conditions: UO-31, 48 h; summary of the method: as §2
MCF7 = test: Growth inhibition of human MCF7 cells after 48 hrs; conditions: MCF7, 48 h; summary of the method: as §1
[2] = read-out: Log LC50 (the source's name) (converted)

Cn1c2ccccc2c2c(=O)n(CCCC(=O)NCCc3c[nH]cn3)c3c(-c4ccccc4)nnn3c21
GI50 (CCRF-CEM): 1510 nM
LC50 (CCRF-CEM): > 50.1 µM
TGI (CCRF-CEM; read-out: pTGI (converted)): > 50.1 µM
GI50 (HL-60): 11.7 µM
LC50 (HL-60): > 50.1 µM
TGI (HL-60; read-out: pTGI (converted)): 28.2 µM
GI50 (K562): 8.91 µM
LC50 (K562): > 50.1 µM
TGI (K562; read-out: pTGI (converted)): 26.9 µM
GI50 (MOLT-4): 3.98 µM
LC50 (MOLT-4): > 50.1 µM
TGI (MOLT-4; read-out: pTGI (converted)): 21.4 µM
GI50 [1]: 10.5 µM
LC50 (50% lethal concentration) [1]: 49 µM
TGI ([1]; read-out: pTGI (converted)): 22.4 µM
GI50 (MDA-MB-435): 10.2 µM
LC50 (MDA-MB-435): 39.8 µM
TGI (MDA-MB-435; read-out: pTGI (converted)): 20 µM
GI50 (T47D): 10.5 µM
CC50 (T47D; [2]): > 50.1 µM
TGI (T47D; read-out: pTGI (converted)): 25.1 µM
GI50 (A549): 12.9 µM
CC50 (A549; [2]): 45.7 µM
TGI (A549; read-out: pTGI (converted)): 24 µM
GI50 (EKVX): 10 µM
LC50 (EKVX): > 50.1 µM
TGI (EKVX; read-out: pTGI (converted)): 24 µM
GI50 (NCI-H226): > 50.1 µM
CC50 (NCI-H226; [2]): > 50.1 µM
TGI (NCI-H226; read-out: pTGI): > 50.1 µM
TGI (NCI-H23; Homo sapiens, NCI-H23, 48 h, read-out: pTGI (converted)): 46.8 µM
CC50 (NCI-H23; [2]): 13.2 µM
GI50 (NCI-H322M): 11 µM
LC50 (NCI-H322M): > 50.1 µM
TGI (NCI-H322M; read-out: pTGI (converted)): 29.5 µM
GI50 (NCI-H460): 11 µM
LC50 (NCI-H460): > 50.1 µM
TGI (NCI-H460; read-out: pTGI (converted)): 24.5 µM
GI50 (HCT-116): 5.89 µM
LC50 (HCT-116): 32.4 µM
TGI (HCT-116; read-out: pTGI (converted)): 13.8 µM
GI50 (KM12): 8.13 µM
LC50 (KM12): 35.5 µM
TGI (KM12; read-out: pTGI (converted)): 17 µM
GI50 (SF-295): 9.12 µM
LC50 (SF-295): 34.7 µM
TGI (SF-295; read-out: pTGI (converted)): 17.8 µM
GI50 (SNB-19): 11.7 µM
LC50 (SNB-19): 49 µM
TGI (SNB-19; read-out: pTGI (converted)): 24 µM
GI50 (U-251): 9.55 µM
LC50 (U-251): 36.3 µM
TGI (U-251; read-out: pTGI (converted)): 18.6 µM
GI50 (LOX IMVI): 11.2 µM
LC50 (lethal concentration, 50% cell kill) (LOX IMVI): 46.8 µM
TGI (LOX IMVI; read-out: pTGI (converted)): 22.9 µM
GI50 (M14): 12 µM
LC50 (M14): 49 µM
TGI (M14; read-out: pTGI (converted)): 24.5 µM
GI50 (SK-MEL-28): 8.91 µM
LC50 (SK-MEL-28): 32.4 µM
TGI (SK-MEL-28; read-out: pTGI (converted)): 17 µM
GI50 (UACC-257): 12 µM
LC50 (UACC-257): 38.9 µM
TGI (UACC-257; read-out: pTGI (converted)): 21.4 µM
GI50 (OVCAR-3): 8.32 µM
LC50 (OVCAR-3): 31.6 µM
TGI (OVCAR-3; read-out: pTGI (converted)): 16.2 µM
GI50 (OVCAR-4): 10.2 µM
LC50 (OVCAR-4): 41.7 µM
TGI (OVCAR-4; read-out: pTGI (converted)): 20.4 µM
GI50 (OVCAR-5): 11 µM
LC50 (concentration killing 50% of cells) (OVCAR-5): 38 µM
TGI (OVCAR-5; read-out: pTGI (converted)): 20.4 µM
GI50 (786-0): 2190 nM
LC50 (786-0): 26.9 µM
TGI (786-0; read-out: pTGI (converted)): 8.13 µM
GI50 (A498): 7.59 µM
CC50 (A498; [2]): 30.9 µM
TGI (A498; read-out: pTGI (converted)): 15.1 µM
GI50 (ACHN): 9.77 µM
LC50 (ACHN): 33.1 µM
TGI (ACHN; read-out: pTGI (converted)): 17.8 µM
GI50 (CAKI-1): 12 µM
LC50 (concentration killing 50% of cells) (CAKI-1): > 50.1 µM
TGI (CAKI-1; read-out: pTGI (converted)): 33.1 µM
GI50 (TK-10): 4.79 µM
LC50 (TK-10): 26.9 µM
TGI (TK-10; read-out: pTGI (converted)): 11.5 µM
GI50 (UO-31): 7.41 µM
LC50 (UO-31): 29.5 µM
TGI (UO-31; read-out: pTGI (converted)): 14.8 µM
GI50 (MCF7): 12.9 µM
LC50 (MCF7): > 50.1 µM
TGI (MCF7; read-out: pTGI (converted)): 30.2 µM
